From ChEMBL document CHEMBL1821638, “Targeting the human malaria parasite Plasmodium falciparum: in vitro identification of a new antiplasmodial hit in 4-phenoxy-2-trichloromethylquinazoline series” (Eur J Med Chem, 2011)
The source made the active and inactive calls. No cut-off for these calls is given here.

Assays:
Plasmodium falciparum [1] = experiment: Antiplasmodial activity against chloroquine, pyrimethamine and proguanil-resistant Plasmodium falciparum W2 infected in human A positive erythrocytes after 72 hrs by SYBR Green I assay; format: functional, organism-based; settings: W2, 72 h
[2] = Cytotoxicity against human HepG2 cells after 72 hrs by MTT assay; format: cell-based
How it was run: (§1)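 HepG2 or HFF cells seeded in RPMI with 10% foetal bovine serum, L-glutamine and penicillin/streptomycin, 37 °C, 6% CO₂; after 24 h, medium with various compound concentrations added for 72 h. Wells checked microscopically for precipitate. MTT in serum-free medium 2 h at 37 °C, formazan dissolved in DMSO, absorbance at 570 nm (630 nm reference). Viability as percent of untreated control; doxorubicin reference.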

[3] = Selectivity index, ratio of CC50 for human HepG2 cells to IC50 for chloroquine, pyrimethamine and proguanil-resistant Plasmodium falciparum W2; format: functional
Plasmodium falciparum [4] = experiment: Antiplasmodial activity against chloroquine, pyrimethamine and proguanil-resistant Plasmodium falciparum W2 infected in human A positive erythrocytes at > 50 uM after 72 hrs by SYBR Green I assay; format: functional, organism-based
How it was run: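 W2 strain kept in continuous culture in A+ human erythrocytes at 2.5% hematocrit. Medium was RPMI 1640 with 25 mM HEPES, 25 mM NaHCO3 and 10% A+ human serum, at 37 °C under 5% O2/5% CO2/90% N2, parasitaemia 1–6%. Drug exposure 72 h. Lysis buffer with SYBR Green I, saponin and Triton X-100, 15 min at 37 °C. Fluorescence read at ex 497/em 520 nm. IC50 by non-linear regression, mean of three independent experiments.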

Toxoplasma gondii = experiment: Antiparasitic activity against Toxoplasma gondii PRU tachyzoites harboring beta-Gal gene infected in human HFF cells after 72 hrs by microtiter plate based assay; format: functional, cell-based
How it was run: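 T. gondii PRU-b-Gal tachyzoites kept by serial passage in confluent human foreskin fibroblast (HFF) monolayers. Compounds in DMSO (final <0.5% v/v) added at various concentrations in triplicate. Controls: DMSO-treated, pyrimethamine, and uninfected drug-free monolayers. Incubated 72 h at 37 °C, 6% CO2. Read by colorimetric microtiter assay.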

[5] = Cytotoxicity against human HFF cells after 72 hrs by MTT assay; format: cell-based; how it was run: as §1
Salmonella typhimurium [6] = experiment: Mutagenic activity in Salmonella Typhimurium TA100 assessed as number of spontaneous and drug-induced revertants at 25 to 125 nM after 48 hrs by Ames test; format: toxicity, organism-based; settings: salmonella enterica subsp. enterica serovar typhimurium, 0.125 µM
How it was run: (§2)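 Salmonella tester strains grown overnight in nutrient broth. Compound in DMSO added to 0.1 mL culture and preincubated 1 h at 37 °C with shaking, in duplicate. Mixed with 2 mL molten top agar and plated on Vogel-Bonner minimal agar. After 48 h at 37 °C, spontaneous and induced revertants per plate counted for each dose by laser colony counter, against negative controls.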

Salmonella typhimurium [7] = experiment: Mutagenic activity in Salmonella Typhimurium TA102 assessed as number of spontaneous and drug-induced revertants at 25 to 125 nM after 48 hrs by Ames test; format: toxicity, organism-based; settings: salmonella enterica subsp. enterica serovar typhimurium, 0.125 µM; how it was run: as §2
Salmonella typhimurium [8] = experiment: Mutagenic activity in Salmonella Typhimurium TA97a assessed as number of spontaneous and drug-induced revertants at 25 to 125 nM after 48 hrs by Ames test; format: toxicity, organism-based; settings: salmonella enterica subsp. enterica serovar typhimurium, 0.125 µM; how it was run: as §2
Salmonella typhimurium [9] = experiment: Mutagenic activity in Salmonella Typhimurium TA98 assessed as number of spontaneous and drug-induced revertants at 25 to 125 nM after 48 hrs by Ames test; format: toxicity, organism-based; settings: salmonella enterica subsp. enterica serovar typhimurium, 0.125 µM; how it was run: as §2
[10] = Solubility of the compound; format: physicochemical
HepG2 = experiment: Cytotoxicity against human HepG2 cells at > 125 uM after 72 hrs by MTT assay; format: cell-based; settings: hepg2, 72 h; how it was run: as §1

Compound | IC50 (Plasmodium falciparum [1]) | CC50 at 72 h [2] | Ratio CC50/IC50 [3] | further results
Cc1ccccc1Oc1nc(C(Cl)(Cl)Cl)nc2ccccc12 | 5.5 µM | 25.1 µM | 4.6 | –
FC(F)(F)c1ccc(Oc2nc(C(Cl)(Cl)Cl)nc3ccccc23)cc1 | 1.8 µM | 29.6 µM | 16.4 | –
ClC(Cl)(Cl)c1nc(Oc2cccc3ccccc23)c2ccccc2n1 | 3.9 µM | 2.4 µM | 0.6 | –
COc1ccccc1Oc1nc(C(Cl)(Cl)Cl)nc2ccccc12 | 6 µM | 6.7 µM | 1.1 | –
Clc1ccccc1Oc1nc(C(Cl)(Cl)Cl)nc2ccccc12 | 4.4 µM | 33.6 µM | 7.6 | –
FC(F)(F)c1ccccc1Oc1nc(C(Cl)(Cl)Cl)nc2ccccc12 | 3.3 µM | 34.9 µM | 10.6 | –
Fc1cccc(Oc2nc(C(Cl)(Cl)Cl)nc3ccccc23)c1 | 2.3 µM | 41.7 µM | 18.1 | –
Clc1cccc(Oc2nc(C(Cl)(Cl)Cl)nc3ccccc23)c1 | 2.4 µM | 26.1 µM | 10.9 | –
Oc1nc(C(Cl)(Cl)Cl)nc2ccccc12 | – | 21 µM | <0.42 | Activity (Plasmodium falciparum [4]): inactive
FC(F)(F)c1nc(Oc2ccc(Cl)cc2)c2ccccc2n1 | 68 µM | 72 µM | 1.1 | –
Cc1ccc(Oc2nc(C(Cl)(Cl)Cl)nc3ccccc23)cc1C | 3.3 µM | 29 µM | 8.8 | –
ClC(Cl)(Cl)c1nc(Oc2ccc3ccccc3c2)c2ccccc2n1 | 2.3 µM | 3.6 µM | 1.6 | –
Cc1nc(Oc2ccc(Cl)cc2)c2ccccc2n1 | 28 µM | 26 µM | 0.9 | –
C[C@H]1c2cccc(O)c2C(=O)C2=C(O)[C@]3(O)C(=O)C(C(N)=O)=C(O)[C@@H](N(C)C)[C@@H]3[C@@H](O)[C@@H]21.O [DOXYCYCLINE] | 4.8 µM | 20 µM | 4.2 | –
COc1cccc(Oc2nc(C(Cl)(Cl)Cl)nc3ccccc23)c1 | 1.9 µM | 0.6 µM | 0.3 | –
Fc1ccc(Oc2nc(C(Cl)(Cl)Cl)nc3ccccc23)cc1 | 2.4 µM | 29.5 µM | 12.3 | –
CCc1nc(N)nc(N)c1-c1ccc(Cl)cc1 [PYRIMETHAMINE] | – | 7.1 µM | – | IC50 (Toxoplasma gondii): 1.1 µM; CC50 at 72 h [5]: > 50 µM
COc1cccc2c1C(=O)c1c(O)c3c(c(O)c1C2=O)C[C@@](O)(C(=O)CO)C[C@@H]3O[C@H]1C[C@H](N)[C@H](O)[C@H](C)O1 [DOXORUBICIN] | – | 0.2 µM | – | Activity (Salmonella typhimurium [6]): Toxic; Activity (Salmonella typhimurium [7]): Toxic; CC50 at 72 h [5]: 0.03 µM; Activity (Salmonella typhimurium [8]): Toxic; Activity (Salmonella typhimurium [9]): Toxic
O=[N+]([O-])c1ccccc1Oc1nc(C(Cl)(Cl)Cl)nc2ccccc12 | 4.9 µM | > 8 µM | >1.6 | solubility [10]: Insoluble
O=[N+]([O-])c1cccc(Oc2nc(C(Cl)(Cl)Cl)nc3ccccc23)c1 | 3 µM | 36.3 µM | 12.1 | –
Cc1ccc(Oc2nc(C(Cl)(Cl)Cl)nc3ccccc23)cc1 | 3.2 µM | 42.8 µM | 13.4 | –
O=[N+]([O-])c1ccc(Oc2nc(C(Cl)(Cl)Cl)nc3ccccc23)cc1 | 3.5 µM | > 16 µM | >4.6 | solubility [10]: Insoluble
COc1ccc(Oc2nc(C(Cl)(Cl)Cl)nc3ccccc23)cc1 | 2.9 µM | 34.1 µM | 11.8 | –
Clc1nc(C(Cl)(Cl)Cl)nc2ccccc12 | – | – | >2.3 | Activity (HepG2): Non-toxic
Cc1cccc(Oc2nc(C(Cl)(Cl)Cl)nc3ccccc23)c1 | 2.9 µM | 7.6 µM | 2.6 | –
FC(F)(F)c1cccc(Oc2nc(C(Cl)(Cl)Cl)nc3ccccc23)c1 | 2.3 µM | 25.1 µM | 10.9 | –
ClC(Cl)(Cl)c1nc(Oc2ccccc2)c2ccccc2n1 | 3.1 µM | 50 µM | 16 | –
Fc1ccccc1Oc1nc(C(Cl)(Cl)Cl)nc2ccccc12 | 5 µM | 38.3 µM | 7.7 | –
